We go through five compounds from ChEMBL document CHEMBL3232746, “Diamidine compounds for selective inhibition of protein arginine methyltransferase 1” (J Med Chem, 2014).

The target in test [1] is T1, Protein arginine N-methyltransferase 1 (Homo sapiens, UniProt Q99873). Briefly: Inhibition of His6x-tagged recombinant PRMT1 (unknown origin) expressed in Escherichia coli BL21(DE3) using [3H]SAM and histone H4 (1 to 20) as substrate at 20 uM after 8 mins by P81 filter binding assay. The method in brief:
(§1)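 Enzyme 0.04 μM (His-PRMT1 purified on Ni-NTA, or HA-PRMT5 co-expressed with WDR77 in 293T and purified on HA beads). Assay used 0.5 μM [3H]SAM and 1 μM H4(1–20) in 50 mM HEPES pH 8.0, 50 mM NaCl, 1 mM EDTA, 0.5 mM DTT. Preincubation 5 min at room temperature, then 8 min at 30 °C. P81 filter binding with scintillation counting. Compared with no-inhibitor control.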
Target sequence in this assay (Q99873 whole entry, looked up): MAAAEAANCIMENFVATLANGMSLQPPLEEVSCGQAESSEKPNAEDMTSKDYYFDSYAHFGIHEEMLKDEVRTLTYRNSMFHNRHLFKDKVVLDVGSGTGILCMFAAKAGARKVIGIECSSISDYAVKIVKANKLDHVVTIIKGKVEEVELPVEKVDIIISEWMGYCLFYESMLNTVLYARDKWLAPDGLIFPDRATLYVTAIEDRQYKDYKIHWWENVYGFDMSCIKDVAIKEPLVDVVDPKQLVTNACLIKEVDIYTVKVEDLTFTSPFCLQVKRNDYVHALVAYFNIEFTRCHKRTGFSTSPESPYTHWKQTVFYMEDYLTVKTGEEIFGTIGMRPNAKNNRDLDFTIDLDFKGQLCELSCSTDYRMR

Test [2] deals with T2, Protein arginine N-methyltransferase 5 (Homo sapiens, UniProt O14744). Briefly: Inhibition of HA-tagged recombinant PRMT5 (unknown origin) expressed in HEK293T cells using [3H]SAM and histone H4 (1 to 20) as substrate at 20 uM after 8 mins by P81 filter binding assay. The gist of the method: as §1
T2 sequence (O14744 whole entry): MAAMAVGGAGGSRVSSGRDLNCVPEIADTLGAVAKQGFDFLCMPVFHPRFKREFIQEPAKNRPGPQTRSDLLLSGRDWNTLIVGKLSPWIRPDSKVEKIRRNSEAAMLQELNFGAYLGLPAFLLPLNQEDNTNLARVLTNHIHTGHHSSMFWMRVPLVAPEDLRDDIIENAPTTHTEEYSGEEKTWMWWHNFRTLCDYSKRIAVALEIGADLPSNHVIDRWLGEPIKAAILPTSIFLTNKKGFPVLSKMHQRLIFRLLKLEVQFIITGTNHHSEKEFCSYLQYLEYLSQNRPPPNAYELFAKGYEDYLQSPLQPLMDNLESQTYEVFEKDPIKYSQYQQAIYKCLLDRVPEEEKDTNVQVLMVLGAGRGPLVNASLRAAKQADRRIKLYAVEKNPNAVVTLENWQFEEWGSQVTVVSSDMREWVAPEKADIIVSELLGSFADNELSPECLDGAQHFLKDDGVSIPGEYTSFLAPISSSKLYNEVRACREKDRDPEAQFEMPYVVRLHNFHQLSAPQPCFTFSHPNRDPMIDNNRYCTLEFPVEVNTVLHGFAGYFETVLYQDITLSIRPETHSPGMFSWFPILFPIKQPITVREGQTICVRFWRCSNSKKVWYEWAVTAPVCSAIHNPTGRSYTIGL
Test [3] has as its target T1, Protein arginine N-methyltransferase 1. As to the kind of experiment: Inhibition of His6x-tagged recombinant PRMT1 (unknown origin) expressed in Escherichia coli BL21(DE3) using [3H]SAM and histone H4 (1 to 20) as substrate after 8 mins by P81 filter binding assay.
Target sequence in this assay (Q99873 whole entry): as the sequence (Q99873 whole entry, looked up) above
The target in test [4] is T2, Protein arginine N-methyltransferase 5. Briefly: Inhibition of HA-tagged recombinant PRMT5 (unknown origin) expressed in HEK293T cells using [3H]SAM and histone H4 (1 to 20) as substrate after 8 mins by P81 filter binding assay. On the set-up: species or system HEK-293T. The gist of the method:
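HA-PRMT5 from HEK293T co-transfected with PRMT5 and WDR77 plasmids, HA-bead purified; 0.04 μM enzyme, 0.5 μM [3H]SAM, 1 μM H4(1–20) in HEPES pH 8.0 buffer; inhibitor preincubated with enzyme and SAM 5 min before peptide start; 8 min at 30 °C; P81 disks washed in NaHCO3 pH 9.0, scintillation counted; IC50 over varied inhibitor concentrations.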

Test [5] has as its target T3, Histone-arginine methyltransferase CARM1 (Homo sapiens, UniProt Q86X55).
T3 sequence (Q86X55 whole entry): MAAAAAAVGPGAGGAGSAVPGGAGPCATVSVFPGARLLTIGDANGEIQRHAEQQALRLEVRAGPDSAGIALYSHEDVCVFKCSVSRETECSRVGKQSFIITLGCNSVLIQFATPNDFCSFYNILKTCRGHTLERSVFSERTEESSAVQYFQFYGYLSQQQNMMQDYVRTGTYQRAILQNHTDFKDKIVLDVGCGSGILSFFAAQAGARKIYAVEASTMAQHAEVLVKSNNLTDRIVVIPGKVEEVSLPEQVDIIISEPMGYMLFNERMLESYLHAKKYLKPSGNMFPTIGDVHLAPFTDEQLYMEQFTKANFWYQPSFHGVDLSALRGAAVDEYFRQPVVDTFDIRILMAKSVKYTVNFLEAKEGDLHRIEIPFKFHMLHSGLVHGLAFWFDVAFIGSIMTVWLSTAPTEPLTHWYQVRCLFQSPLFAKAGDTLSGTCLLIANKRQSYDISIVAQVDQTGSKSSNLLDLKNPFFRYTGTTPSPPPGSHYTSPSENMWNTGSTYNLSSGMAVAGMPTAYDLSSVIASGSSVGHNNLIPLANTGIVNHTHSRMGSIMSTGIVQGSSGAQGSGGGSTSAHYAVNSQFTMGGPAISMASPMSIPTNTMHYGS
As to the kind of experiment: Inhibition of GST-tagged CARM1 (unknown origin) using [3H]SAM and histone H3.1 as substrate at 20 uM after 1 hr by P81 filter binding assay.

Test [6] addresses Protein arginine N-methyltransferase 6 (Homo sapiens, UniProt Q96LA8). As to the kind of experiment: Inhibition of His6x-tagged PRMT6 (unknown origin) using [3H]SAM and histone H3.1 as substrate at 20 uM after 1 hr by P81 filter binding assay. The method in brief: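 P81 filter-binding assay with 1 μM histone H3.1 as acceptor and 0.5 μM [3H]SAM in 50 mM HEPES pH 8.0, 50 mM NaCl, 1 mM EDTA, 0.5 mM DTT; enzyme, SAM and inhibitor preincubated 5 min, then substrate added; 1 h at 30 °C; methylation by scintillation counting.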

The species entered for another test is Homo sapiens. As to the kind of experiment: Antiproliferative activity against human CHRF-288-11 cells harboring trisomy 21 assessed as cell viability at 20 uM measured everyday for 3 days by CellTiter-Glo assay. Type of test: functional, cell-based. The gist of the method: (§2)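 RPMI + 10% FBS culture; 1000–1500 cells seeded per well; 20 μM compound or matching DMSO volume added; CellTiter-Glo luminescence read at 0, 24, 48, 72 h after treatment; viability expressed as percent of viable cells relative to DMSO-treated control.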

The next test has as its system MOLM-13. Briefly: Antiproliferative activity against human MOLM13 cells with MLL-AF9 translocation assessed as cell viability at 20 uM measured everyday for 3 days by CellTiter-Glo assay. Type of test: functional, cell-based. The method in brief: as §2
The test system of another test is Jurkat. Briefly: Antiproliferative activity against human Jurkat cells assessed as cell viability at 20 uM measured everyday for 3 days by CellTiter-Glo assay. Format: functional, cell-based. The method in brief:
as §2
(In ATP-based viability assays light output follows the ATP content of the culture.)

The subject of a further test is HL-60. As to the kind of experiment: Antiproliferative activity against human HL60 cells with PML-RAR alpha translocation assessed as cell viability at 20 uM measured everyday for 3 days by CellTiter-Glo assay. Format: functional, cell-based. The gist of the method:
as §2

Test [7] deals with T1, Protein arginine N-methyltransferase 1. Briefly: Competitive inhibition of His6x-tagged recombinant PRMT1 (unknown origin) expressed in Escherichia coli BL21(DE3) using [3H]SAM and histone H4 (1 to 20) as substrate by double reciprocal plot analysis. The method in brief:
(§3)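 Radiometric P81 filter-binding kinetics in 50 mM HEPES pH 8.0, 50 mM NaCl, 1 mM EDTA, 0.5 mM DTT, 30 °C; inhibitor at 0, 10, 20, 30, 40 μM; initial velocities with H4-20 varied at 3 μM [3H]SAM, or [3H]SAM varied at 15 μM H4-20; Michaelis–Menten and double-reciprocal analysis giving Kis and Kii.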
Target sequence in this assay (Q99873 whole entry, looked up): as the sequence (Q99873 whole entry, looked up) above

Test [8] shares this target. Briefly: Uncompetitive inhibition of His6x-tagged recombinant PRMT1 (unknown origin) expressed in Escherichia coli BL21(DE3) using [3H]SAM and histone H4 (1 to 20) as substrate by double reciprocal plot analysis. The gist of the method:
as §3
Target sequence in this assay (Q99873 whole entry, looked up): as the sequence (Q99873 whole entry, looked up) above

For test [9] the target is unchanged. Briefly: Inhibition of His6x-tagged recombinant PRMT1 (unknown origin) expressed in Escherichia coli BL21(DE3) using fluorescein-labeled histone H4 (1 to 20) as substrate at 10 to 50 uM after 8 mins by competitive fluorescence anisotropy binding assay. The method in brief:
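0.2 μM fluorescein-labelled H4(1–20) and 2 μM PRMT1 in P81 assay buffer (HEPES pH 8.0); inhibitor titrated in until signal plateaued; anisotropy read at excitation 498 nm, emission 524 nm.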
Target sequence in this assay (Q99873 whole entry, looked up): as the sequence (Q99873 whole entry, looked up) above
(In fluorescence polarisation assays a small probe gives low polarisation when free and higher when bound to something large.)

For test [10] the target is unchanged. As to the kind of experiment: Inhibition of PRMT1 in human 293T cells assessed as reduction of GFP-ALY methylation by Western blot analysis. Type of test: cell-based. The gist of the method: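 GFP-ALY stably expressing 293T cells in DMEM + 10% FBS, treated 15 h with 20 μM compound; lysed on ice in NP-40 buffer; GFP-ALY pulled down on GFP antibody beads; SDS-PAGE and Western blot with ASYM24 methylarginine antibody, equal GFP-ALY loading.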
Target sequence in this assay (Q99873 whole entry, looked up): as the sequence (Q99873 whole entry, looked up) above
(In general: A western blot detects proteins with antibodies after separation by electrophoresis.)

Another test relates to HEL. As to the kind of experiment: Antiproliferative activity against human HEL cells harboring JAK2 V617F mutant assessed as cell viability at 20 uM measured everyday for 3 days by CellTiter-Glo assay. Format: functional, cell-based. The method in brief:
as §2

The subject of the next test is CMY. Briefly: Antiproliferative activity against human CMY cells harboring trisomy 21 assessed as cell viability at 20 uM measured everyday for 3 days by CellTiter-Glo assay. Format: functional, cell-based. The gist of the method:
as §2

Activity calls are given as the source filed them. No cut-off for these calls is given here.

Chain of Protein arginine N-methyltransferase 6 (Q96LA8 whole entry): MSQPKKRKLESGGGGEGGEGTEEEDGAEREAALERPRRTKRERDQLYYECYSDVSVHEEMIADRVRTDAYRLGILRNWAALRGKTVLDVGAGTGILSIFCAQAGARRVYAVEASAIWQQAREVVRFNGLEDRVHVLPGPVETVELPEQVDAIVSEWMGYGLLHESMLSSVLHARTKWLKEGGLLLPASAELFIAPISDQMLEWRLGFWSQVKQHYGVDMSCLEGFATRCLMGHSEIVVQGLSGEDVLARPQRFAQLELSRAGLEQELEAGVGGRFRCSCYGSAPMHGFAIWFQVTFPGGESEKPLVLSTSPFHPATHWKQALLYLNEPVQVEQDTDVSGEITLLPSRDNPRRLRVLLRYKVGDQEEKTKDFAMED

As a reminder, the inhibition is the drop in the measured response relative to a control, in per cent. Regarding `N=C(N)c1ccc(-c2ccc(-c3ccc(C(=N)N)c(F)c3)o2)cc1F`, the inhibition entry in [1] and in test [2] was “Active” throughout.
Usually IC50 stands for the point on the concentration scale where inhibition reaches its midpoint. Take `N=C(N)c1ccc(-c2ccc(-c3ccc(C(=N)N)nc3)o2)cc1`: the IC50 is 7.2 µM in [3], 186 µM in test [4], > 400 µM in test [5] and 211 µM in test [6].
Consider `N=C(N)c1ccc(-c2ccc(-c3ccc(OCCCCCCCCOc4ccc(-c5ccc(-c6ccc(C(=N)N)cc6)o5)cc4)cc3)o2)cc1`, for which the inhibition in test [1] and in [2] was > 85% in each case.
Consider `N=C(N)c1ccc(-c2ccc(-c3ccc(C(=N)N)cc3)o2)cc1` [FURAMIDINE], for which the inhibition entry (in the test filed under Homo sapiens; with MOLM-13; with Jurkat; in the test with HL-60; in test [9]; in [10]) was “Active” each time. The inhibition result in the test on CMY is “Active”. Also, the inhibition is > 75% in test [1] and 11% in test [2]. The IC50 in [3] was 9.4 µM; in [4] it was 166 µM; in test [5], > 400 µM; in [6] it was 283 µM. Also, in test [7], the Kis was 2.6 µM. Also, in test [8], the Kii was determined as 26 µM. Besides, the inhibition entry with HEL was “inactive”.
Consider `N=C(N)c1ccc(/C=C/c2ccc(C(=N)N)cc2)cc1` [STILBAMIDINE], for which the IC50 in test [4] is 44.1 µM; in [5], 400 µM; in [6], 173 µM.
